# Reference: ChEMBL document CHEMBL3608234, “Synthesis and antiviral evaluation of a novel series of homoserine-based inhibitors of the hepatitis C virus NS3/4A serine protease” (Bioorg Med Chem Lett, 2015)
# What was measured:
# [1] = Inhibition of full length HCV 1b Con1 NS3/4A protease using HiLyte Fluor 610 peptide substrate by biochemical FRET assay; parameters: species or system Hepatitis C virus (isolate Con1)
# Outline: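 Fluorescence (FRET) protease assay on full-length genotype 1b Con1 HCV NS3/4A with HiLyte Fluor 610 peptide substrate; IC50 from percent inhibition versus concentration by four-parameter sigmoidal non-linear regression.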
# Hepatitis C virus = assay: Antiviral activity against HCV Con1 infected in human GS4.1 cells containing HCV Con1 subgenomic replicon assessed as reduction in NS5A protein expression by ELISA method; assay type: functional, cell-based, Hepacivirus hominis; conditions: genotype 1b Con1
# Outline: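 Huh-7 cells carrying HCV Con1 subgenomic replicon (GS4.1); replication followed as NS5A protein expression by ELISA; EC50 from 50% inhibition versus concentration data fitted by four-parameter sigmoidal non-linear regression.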
# [2] = Cytotoxicity against human GS4.1 cells assessed as induction of cell death; assay type: cell-based
# Outline: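 GS4.1 cells (Huh-7 with Con1 subgenomic replicon); CC50 taken as concentration giving 50% cell death, from death versus concentration data relative to blank control.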
# [3] = Intrinsic clearance in rat liver microsomes incubated for 2 hrs; assay type: ADME; conditions: read-out: CLH
Structure (SMILES),IC50 [1] [nM],EC50 (Hepatitis C virus) [nM],CC50 [2] [µM],microsomal CLint [3] [µL/min/mg]
CCn1cc(-c2cc(OCC[C@@H]3NC(=O)N(C)CCCC/C=C\[C@@H]4C[C@@]4(C(=O)NS(=O)(=O)C4(C)CC4)NC3=O)c3ccc(OC)c(C)c3n2)cn1,3,485,36.7,
C#C[C@@H]1CCCN1S(=O)(=O)NC(=O)[C@@]12C[C@H]1/C=C\CCCCN(C)C(=O)N[C@@H](CCOc1cc(-c3nc(C(C)C)cs3)nc3c(Cl)c(OC)ccc13)C(=O)N2,33.8,> 750,21.2,
COc1ccc2c(OCC[C@@H]3NC(=O)N(C)CCCC/C=C\[C@@H]4C[C@@]4(C(=O)NS(=O)(=O)C4(C)CC4)NC3=O)cc(-c3nc(C(C)C)cs3)nc2c1,0.9,44,6.5,155
COc1ccc2c(OCC[C@@H]3NC(=O)N(C)CCCC/C=C\[C@@H]4C[C@@]4(C(=O)NS(=O)(=O)C4(C)CC4)NC3=O)cc(-c3nc(C(C)C)cs3)nc2c1C,2.3,85,31.9,9.3
COc1ccc2c(OCC[C@@H]3NC(=O)N(C)CCCC/C=C\[C@@H]4C[C@@]4(C(=O)NS(=O)(=O)N4CCC[C@H]4C#N)NC3=O)cc(-c3nc(C(C)C)cs3)nc2c1Cl,264,> 750,28.3,
COc1ccc2c(OCC[C@@H]3NC(=O)N(C)CCCC/C=C\[C@@H]4C[C@@]4(C(=O)NS(=O)(=O)C4(C)CC4)NC3=O)cc(-c3nc(C(C)C)cs3)nc2c1F,8,555,57.1,
COc1ccc2c(OCC[C@@H]3NC(=O)N(C)CCCC/C=C\[C@@H]4C[C@@]4(C(=O)NS(=O)(=O)C4(C#N)CC4)NC3=O)cc(-c3nc(C(C)C)cs3)nc2c1Cl,14.4,> 750,> 75,
COc1ccc2c(OCC[C@@H]3NC(=O)N(C)CCCC/C=C\[C@@H]4C[C@@]4(C(=O)NS(=O)(=O)C4(C)CC4)NC3=O)cc(-c3csc(NC(C)C)n3)nc2c1,1.2,1040,37.4,
COc1ccc2c(OCC[C@@H]3NC(=O)N(C)CCCC/C=C\[C@@H]4C[C@@]4(C(=O)NS(=O)(=O)C4(C)CC4)NC3=O)cc(-c3cc(C(F)(F)F)nn3C)nc2c1C,1,440,34.5,
COc1ccc2c(OCC[C@@H]3NC(=O)N(C)CCCC/C=C\[C@@H]4C[C@@]4(C(=O)NS(=O)(=O)N4CCOCC4)NC3=O)cc(-c3nc(C(C)C)cs3)nc2c1Cl,150,> 750,26.4,
COc1ccc2c(OCC[C@@H]3NC(=O)N(C)CCCC/C=C\[C@@H]4C[C@@]4(C(=O)NS(=O)(=O)C4(F)CC4)NC3=O)cc(-c3nc(C(C)C)cs3)nc2c1Cl,2.7,150,51.4,
COc1ccc2c(O[C@@H]3C[C@H]4C(=O)N[C@]5(C(=O)O)C[C@H]5/C=C\CCCCC[C@H](NC(=O)OC5CCCC5)C(=O)N4C3)cc(-c3csc(NC(C)C)n3)nc2c1 [CILUPREVIR],0.9,2.8,21,
COc1ccc2c(OCC[C@@H]3NC(=O)N(C)CCCC/C=C\[C@@H]4C[C@@]4(C(=O)NS(=O)(=O)C4(C)CC4)NC3=O)cc(-c3nc(C(C)C)cs3)nc2c1Br,0.6,20.5,28.3,16.5
